The source made the active and inactive calls. No cut-off for these calls is given here.
Legend:
Yamadazyma tenuis [1] = assay: Antifungal activity against Candida tenuis assessed as zone of inhibition at 0.1 mg/mL after 48 to 72 hrs by stiff-plate agar-diffusion method; assay type: functional; details: read-out: DIZ
Escherichia coli [2] = assay: Antibacterial activity against Escherichia coli assessed as zone of inhibition at 0.1 mg/mL after 24 hrs by stiff-plate agar-diffusion method; assay type: functional; details: read-out: DIZ
[3] = system: Photobacterium leiognathi; assay: Antibacterial activity against Photobacterium leiognathi Sh1 assessed as inhibition of bacterial luminescence at 0.1 mg/mL after 10 mins by bioluminometry-based chronic action test; assay type: functional; set-up: scale not given: the % may be the effect or the level left
Method in brief: (§1)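 Chronic (growth plus luminescence) test with P. leiognathi Sh1 at 10^5 cells/mL in chloride solution, compounds added in DMSO. After 10 min at 25 °C, growth medium added at 1:50 and the mix incubated 16–18 h at 30 °C. Luminescence then measured by bioluminometer as % of untreated control. Tetracycline reference.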

[4] = system: Photobacterium leiognathi; assay: Antibacterial activity against Photobacterium leiognathi Sh1 assessed as inhibition of bacterial luminescence at 0.025 mg/mL after 10 mins by bioluminometry-based acute action test; assay type: functional; set-up: scale not given: the % may be the effect or the level left
Method in brief: (§2)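 Marine P. leiognathi Sh1 (Azov Sea shrimp isolate) diluted in chloride solution to 10^5 cells/mL; compounds suspended in DMSO mixed with 1 mL bacterial suspension. Acute test: 10 min at 25 °C, then bioluminescence measured by bioluminometer as % of compound-free control. Tetracycline reference.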

Mycobacterium [5] = assay: Antibacterial activity against Mycobacterium luteum assessed as zone of inhibition at 0.1 mg/mL after 24 hrs by stiff-plate agar-diffusion method; assay type: functional; details: read-out: DIZ
Mycobacterium [6] = assay: Antibacterial activity against Mycobacterium luteum assessed as zone of inhibition at 0.5 mg/mL after 24 hrs by stiff-plate agar-diffusion method; assay type: functional; details: read-out: DIZ
Aspergillus niger [7] = assay: Antifungal activity against Aspergillus niger assessed as zone of inhibition of late spore formation at 0.5 mg/mL after 48 to 72 hrs by stiff-plate agar-diffusion method; assay type: functional; details: read-out: DIZ
Aspergillus niger [8] = assay: Antifungal activity against Aspergillus niger assessed as zone of inhibition at 0.1 mg/mL after 48 to 72 hrs by stiff-plate agar-diffusion method; assay type: functional; details: read-out: DIZ
Yamadazyma tenuis [9] = assay: Antifungal activity against Candida tenuis assessed as zone of inhibition at 0.5 mg/mL after 48 to 72 hrs by stiff-plate agar-diffusion method; assay type: functional; details: read-out: DIZ
Escherichia coli [10] = assay: Antibacterial activity against Escherichia coli assessed as zone of inhibition at 0.5 mg/mL after 24 hrs by stiff-plate agar-diffusion method; assay type: functional; details: read-out: DIZ
[11] = system: Photobacterium leiognathi; assay: Antibacterial activity against Photobacterium leiognathi Sh1 assessed as inhibition of bacterial luminescence at 0.1 mg/mL after 10 mins by bioluminometry-based acute action test; assay type: functional; set-up: scale not given: the % may be the effect or the level left; method in brief: as §2
Staphylococcus aureus [12] = assay: Antibacterial activity against Staphylococcus aureus assessed as zone of inhibition at 0.1 mg/mL after 24 hrs by stiff-plate agar-diffusion method; assay type: functional; details: read-out: DIZ
[13] = system: Photobacterium leiognathi; assay: Antibacterial activity against Photobacterium leiognathi Sh1 assessed as inhibition of bacterial luminescence at 0.025 mg/mL after 10 mins by bioluminometry-based chronic action test; assay type: functional; set-up: scale not given: the % may be the effect or the level left; method in brief: as §1
[14] = system: Photobacterium leiognathi; assay: Antibacterial activity against Photobacterium leiognathi Sh1 assessed as inhibition of bacterial luminescence at 0.25 mg/mL after 10 mins by bioluminometry-based chronic action test; assay type: functional; set-up: scale not given: the % may be the effect or the level left; method in brief: as §1
Staphylococcus aureus [15] = assay: Antibacterial activity against Staphylococcus aureus assessed as zone of inhibition at 0.5 mg/mL after 24 hrs by stiff-plate agar-diffusion method; assay type: functional; details: read-out: DIZ
[16] = system: Photobacterium leiognathi; assay: Antibacterial activity against Photobacterium leiognathi Sh1 assessed as inhibition of bacterial luminescence at 0.25 mg/mL after 10 mins by bioluminometry-based acute action test; assay type: functional; set-up: scale not given: the % may be the effect or the level left; method in brief: as §2
Mycobacterium [17] = assay: Antibacterial activity against Mycobacterium luteum at 1 to 5 mg/mL after 24 hrs by stiff-plate agar-diffusion method; assay type: functional, organism-based
Method in brief: (§3)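 Agar diffusion (stiff plate) with test substances at 5 mg/mL in grooves, allowed to diffuse into nutrient agar; inoculum 10^9 c.f.u./mL; bacteria incubated 24 h at 35 °C. Read-out: inhibition zone diameter (not sensitive 11–15 mm, sensitive 16–25 mm, highly sensitive >25 mm). Vancomycin and oxacillin as standards; three repeats.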

CCRF-CEM = assay: Cytotoxicity against human CCRF-CEM cells assessed as cell growth at 10^-5 M after 48 hrs by SRB assay; assay type: functional; details: read-out: Activity
Method in brief: (§4)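 NCI 60-cell-line one-dose primary screen: cells inoculated and preincubated 24–48 h, then test agent added at a single 10^-5 M concentration for a further 48 h. Endpoint is sulforhodamine B protein staining read spectrophotometrically. Reported as percent growth relative to untreated control cells.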

Staphylococcus aureus [18] = assay: Antibacterial activity against Staphylococcus aureus at 1 to 5 mg/mL after 24 hrs by stiff-plate agar-diffusion method; assay type: functional, organism-based; method in brief: as §3
Escherichia coli [19] = assay: Antibacterial activity against Escherichia coli at 1 to 5 mg/mL after 24 hrs by stiff-plate agar-diffusion method; assay type: functional, organism-based; method in brief: as §3
U-251 = assay: Cytotoxicity against human U251 cells assessed as cell growth at 10^-5 M after 48 hrs by SRB assay; assay type: functional; details: U-251, 48 h, read-out: Activity
Method in brief: (§5)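 NCI human tumor cell line panel from nine cancer types. Each line was inoculated and preincubated 24–48 h, then exposed to a single concentration (10^-5 M) for 48 h. Growth was read by sulforhodamine B protein staining, measured spectrophotometrically. Value reported as percent growth of treated cells relative to untreated controls.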

Aspergillus niger [20] = assay: Antifungal activity against Aspergillus niger at 1 to 5 mg/mL after 48 to 72 hrs by stiff-plate agar-diffusion method; assay type: functional, organism-based
Method in brief: (§6)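 Fungal plates run by stiff-plate agar diffusion, substances applied to grooves at 5 mg/mL; 10^9 c.f.u./mL cells; incubation 48–72 h at 28–30 °C. Inhibition zone diameter scored (11–15 mm not sensitive, 16–25 mm sensitive, >25 mm highly sensitive). Nystatin standard; experiments done three times.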

UACC-257 = assay: Cytotoxicity against human UACC257 cells assessed as cell growth at 10^-5 M after 48 hrs by SRB assay; assay type: functional; details: UACC-257, 48 h, read-out: Activity; method in brief: as §5
SR = assay: Cytotoxicity against human SR cells assessed as cell growth at 10^-5 M after 48 hrs by SRB assay; assay type: functional; details: read-out: Activity; method in brief: as §5
M14 = assay: Cytotoxicity against human M14 cells assessed as cell growth at 10^-5 M after 48 hrs by SRB assay; assay type: functional; details: M14, 48 h, read-out: Activity; method in brief: as §4
Yamadazyma tenuis [21] = assay: Antifungal activity against Candida tenuis at 1 to 5 mg/mL after 48 to 72 hrs by stiff-plate agar-diffusion method; assay type: functional, organism-based; method in brief: as §6
SNB-75 = assay: Cytotoxicity against human SNB75 cells assessed as cell growth at 10^-5 M after 48 hrs by SRB assay; assay type: functional; details: SNB-75, 48 h, read-out: Activity; method in brief: as §5
A549 = assay: Cytotoxicity against human A549 cells assessed as cell growth at 10^-5 M after 48 hrs by SRB assay; assay type: functional; details: A549, 48 h, read-out: Activity; method in brief: as §4
[22] = system: Photobacterium leiognathi; assay: Antibacterial activity against Photobacterium leiognathi Sh1 at 0.1 to 0.25 ug/mL; assay type: functional, organism-based
UO-31 = assay: Cytotoxicity against human UO31 cells assessed as cell growth at 10^-5 M after 48 hrs by SRB assay; assay type: functional; details: UO-31, 48 h, read-out: Activity; method in brief: as §5
SK-OV-3 = assay: Cytotoxicity against human SKOV3 cells assessed as cell growth at 10^-5 M after 48 hrs by SRB assay; assay type: functional; details: SK-OV-3, 48 h, read-out: Activity; method in brief: as §5
K562 = assay: Cytotoxicity against human K562 cells assessed as cell growth at 10^-5 M after 48 hrs by SRB assay; assay type: functional; details: K562, 48 h, read-out: Activity; method in brief: as §4
PC-3 = assay: Cytotoxicity against human PC3 cells assessed as cell growth at 10^-5 M after 48 hrs by SRB assay; assay type: functional; details: PC-3, 48 h, read-out: Activity; method in brief: as §5
[23] = in the assay text read “after 16 to 18 hrs” for “after 10 mins”

For `Cc1nn2c(SCC(=O)Nc3ccc(C45CC6CC(CC(C6)C4)C5)cc3)nc3ccccc3c2nc1=O`, the zone of inhibition at 100 µg/mL (Yamadazyma tenuis [1]) was 0 mm, the zone of inhibition at 100 µg/mL (Escherichia coli [2]) was 0 mm and the Activity [3] was 94.57%. It also gave an Activity [4] of 90%, a zone of inhibition at 100 µg/mL (Mycobacterium [5]) of 0 mm and a zone of inhibition at 500 µg/mL (Mycobacterium [6]) of 0 mm. The zone of inhibition at 500 µg/mL (Aspergillus niger [7]) was 21 mm, the zone of inhibition at 100 µg/mL (Aspergillus niger [8]) was 0 mm and the zone of inhibition at 500 µg/mL (Yamadazyma tenuis [9]) was 0 mm. It also gave a zone of inhibition at 500 µg/mL (Escherichia coli [10]) of 0 mm, an Activity [11] of 65.71% and a zone of inhibition at 100 µg/mL (Staphylococcus aureus [12]) of 0 mm. The Activity [13] was 86.96%, the Activity [14] was 50% and the zone of inhibition at 500 µg/mL (Staphylococcus aureus [15]) was 0 mm. It also gave an Activity [16] of 32.86%.

With `O=C(O)CSc1nc2ccccc2c2nc(=O)c(-c3ccccc3)nn12` the Activity (Mycobacterium [17]) was “inactive”, the growth at 10 µM (CCRF-CEM) was 92.5% and the Activity (Staphylococcus aureus [18]) was “inactive”. The Activity [3, 23] was 40.9%, the Activity (Escherichia coli [19]) was “inactive” and the Activity [4] was 100%. The growth at 10 µM (U-251) was 91.4%, the Activity (Aspergillus niger [20]) was “inactive” and the growth at 10 µM (UACC-257) was 93.2%. For the same molecule, the growth at 10 µM (SR) was 91.9%, the growth at 10 µM (M14) was 96.8% and the Activity [11] was 75%. The Activity (Yamadazyma tenuis [21]) was “inactive”, the growth at 10 µM (SNB-75) was 86.6% and the growth at 10 µM (A549) was 82.5%. For the same molecule, the Activity [13, 23] was 34%, the Activity [14, 23] was 3.6% and the Activity [22] was “inactive”. For the same molecule, the growth at 10 µM (UO-31) was 89%, the growth at 10 µM (SK-OV-3) was 97% and the Activity [16] was 50%. It also gave a growth at 10 µM (K562) of 92% and a growth at 10 µM (PC-3) of 90.8%.

Source: ChEMBL document CHEMBL1914438, “Synthesis and biological activity of novel N-cycloalkyl-(cycloalkylaryl)-2-[(3-R-2-oxo-2H-[1,2,4]triazino[2,3-c]quinazoline-6-yl)thio]acetamides” (2011)
